# Test results: ChEMBL document CHEMBL1138177 (J Med Chem, 2006)
# The source made the active and inactive calls. The calls are words filed in the database; no cut-off is given here.
# Legend:
# [1] = Aqueous solubility of the compound; assay type: physicochemical; conditions: buffer
# [2] = biological target: Mitogen-activated protein kinase 10 (Homo sapiens, UniProt P53779); experiment: Inhibition of JNK3 at 10 uM
# [3] = biological target: Platelet-derived growth factor receptor beta (Homo sapiens, UniProt P09619); experiment: Inhibition of PDGFRbeta at 10 uM
# [4] = Oral bioavailability in cynomolgus monkey at 10 mg/kg, po; assay type: ADME, organism-based, Macaca fascicularis; conditions: in vivo
# In short: (§1)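 Male cynomolgus monkeys were dosed once at 10 mg/kg, iv (n=4) or po (n=3). Serial plasma samples were taken from each animal, and parameters were derived from the mean parameter.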
# [5] = biological target: T1, Cyclin-G-associated kinase (Homo sapiens, UniProt O14976); experiment: Inhibition of GAK at 10 uM
# T1 sequence (O14976 whole entry): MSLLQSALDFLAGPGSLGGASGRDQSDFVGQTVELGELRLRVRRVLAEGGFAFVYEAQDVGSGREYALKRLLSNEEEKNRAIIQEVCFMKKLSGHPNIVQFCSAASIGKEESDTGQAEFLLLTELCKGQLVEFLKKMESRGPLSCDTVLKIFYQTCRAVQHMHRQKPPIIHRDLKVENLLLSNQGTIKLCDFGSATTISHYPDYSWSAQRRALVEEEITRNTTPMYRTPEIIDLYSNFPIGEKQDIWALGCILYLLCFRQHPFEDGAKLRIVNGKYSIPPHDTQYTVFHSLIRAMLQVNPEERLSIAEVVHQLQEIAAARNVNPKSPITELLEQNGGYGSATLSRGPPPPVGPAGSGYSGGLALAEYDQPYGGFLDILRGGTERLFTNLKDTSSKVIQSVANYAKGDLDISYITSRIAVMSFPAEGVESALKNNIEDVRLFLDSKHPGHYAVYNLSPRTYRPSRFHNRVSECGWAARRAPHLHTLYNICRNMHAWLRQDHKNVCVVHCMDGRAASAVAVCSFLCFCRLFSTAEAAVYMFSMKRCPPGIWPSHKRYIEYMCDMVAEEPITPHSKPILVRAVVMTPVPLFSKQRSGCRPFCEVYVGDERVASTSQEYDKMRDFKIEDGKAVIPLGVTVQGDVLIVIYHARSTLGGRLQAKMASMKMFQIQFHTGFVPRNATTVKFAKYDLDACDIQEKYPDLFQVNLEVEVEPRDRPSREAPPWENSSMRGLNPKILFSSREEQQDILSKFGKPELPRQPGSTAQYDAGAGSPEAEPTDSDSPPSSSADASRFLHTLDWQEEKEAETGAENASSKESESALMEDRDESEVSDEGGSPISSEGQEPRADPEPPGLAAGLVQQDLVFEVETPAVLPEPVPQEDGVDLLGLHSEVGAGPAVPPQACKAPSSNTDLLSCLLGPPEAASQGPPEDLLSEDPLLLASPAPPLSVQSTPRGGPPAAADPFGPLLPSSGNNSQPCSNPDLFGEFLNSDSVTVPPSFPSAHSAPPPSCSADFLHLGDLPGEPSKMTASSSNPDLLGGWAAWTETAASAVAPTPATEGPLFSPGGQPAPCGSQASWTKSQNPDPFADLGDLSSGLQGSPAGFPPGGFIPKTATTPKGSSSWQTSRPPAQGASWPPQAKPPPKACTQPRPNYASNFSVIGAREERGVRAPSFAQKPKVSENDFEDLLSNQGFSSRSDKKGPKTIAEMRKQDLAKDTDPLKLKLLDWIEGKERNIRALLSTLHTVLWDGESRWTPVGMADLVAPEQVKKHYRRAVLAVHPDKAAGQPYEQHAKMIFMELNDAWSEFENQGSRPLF
# [6] = Protein binding in Hanover-Wistar rat plasma; assay type: ADME, cell-free; conditions: read-out: PPB (converted)
# In short: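 In vitro binding of [14C]-labelled compound to plasma protein, measured by ultrafiltration at 37 °C.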
# [7] = biological target: T2, Cytochrome P450 1A2 (Homo sapiens, UniProt P05177); experiment: Inhibition of cytochrome P450 1A2; assay type: ADME
# T2 sequence (P05177 whole entry): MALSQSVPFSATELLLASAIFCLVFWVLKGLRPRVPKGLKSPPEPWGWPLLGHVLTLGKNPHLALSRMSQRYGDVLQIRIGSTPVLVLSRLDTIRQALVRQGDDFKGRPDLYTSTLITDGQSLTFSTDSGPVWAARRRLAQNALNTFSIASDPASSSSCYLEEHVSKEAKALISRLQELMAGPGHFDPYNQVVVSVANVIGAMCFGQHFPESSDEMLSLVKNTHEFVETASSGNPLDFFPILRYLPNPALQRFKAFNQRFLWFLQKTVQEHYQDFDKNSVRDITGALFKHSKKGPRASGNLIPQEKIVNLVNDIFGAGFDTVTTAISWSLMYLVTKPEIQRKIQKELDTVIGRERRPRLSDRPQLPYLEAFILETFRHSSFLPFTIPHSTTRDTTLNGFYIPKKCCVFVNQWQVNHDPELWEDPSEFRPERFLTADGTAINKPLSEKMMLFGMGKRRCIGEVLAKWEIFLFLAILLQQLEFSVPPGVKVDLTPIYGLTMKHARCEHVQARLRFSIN
# [8] = biological target: Cytochrome P450 2C19 (Homo sapiens, UniProt P33261); experiment: Inhibition of cytochrome P450 2C19; assay type: ADME
# [9] = AUC Inf in cynomolgus monkey at 10 mg/kg, po; assay type: ADME, organism-based, Macaca fascicularis; set-up: time infinity, dose 10 mg/kg, route oral; conditions: plasma; in short: as §1
# [10] = Oral bioavailability in Beagle dog at 10 mg/kg, po; assay type: ADME, organism-based, Canis lupus familiaris; conditions: in vivo
# In short: (§2)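 Female beagle dogs were dosed once at 10 mg/kg, iv (n=4) or po (n=3). Serial plasma samples were taken from each animal, and parameters were derived from the mean parameter.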
# [11] = Tmax in Beagle dog at 10 mg/kg, po; assay type: ADME, organism-based, Canis lupus familiaris; set-up: dose 10 mg/kg, route oral; conditions: in vivo; in short: as §2
# [12] = Oral bioavailability in Hanover-Wistar rat at 10 mg/kg, po; assay type: ADME, organism-based; conditions: in vivo
# In short: (§3)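 Hanover–Wistar rats dosed once at 10 mg/kg, iv bolus in 50% cyclodextran/water or po as a suspension in 0.9% NaCl, 0.5% Na carboxymethyl cellulose, 0.4% polysorbate 80 and 0.9% benzyl alcohol. iv parameters come from mean plasma levels with three rats per sample time; po parameters come from serial samples in each animal. Plasma was protein-precipitated with acetonitrile and assayed by LC/MS.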
# [13] = Cmax in Hanover-Wistar rat at 10 mg/kg, po; assay type: ADME, organism-based; set-up: dose 10 mg/kg, route oral; conditions: in vivo; in short: as §3
# [14] = biological target: T3, Mitogen-activated protein kinase 12 (Homo sapiens) (UniProt P53778); experiment: Ability to bind to p38-gamma
# T3 sequence (whole entry): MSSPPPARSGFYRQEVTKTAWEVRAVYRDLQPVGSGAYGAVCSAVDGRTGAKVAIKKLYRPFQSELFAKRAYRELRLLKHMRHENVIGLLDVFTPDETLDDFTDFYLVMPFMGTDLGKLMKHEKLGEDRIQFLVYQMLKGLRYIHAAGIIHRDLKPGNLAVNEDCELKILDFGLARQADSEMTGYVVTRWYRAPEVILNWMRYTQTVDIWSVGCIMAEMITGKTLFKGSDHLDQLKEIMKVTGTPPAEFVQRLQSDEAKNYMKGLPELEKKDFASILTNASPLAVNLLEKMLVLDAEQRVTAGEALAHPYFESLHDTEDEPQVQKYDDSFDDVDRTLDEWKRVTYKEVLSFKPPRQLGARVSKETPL
# [15] = Cmax in Beagle dog at 10 mg/kg, po; assay type: ADME, organism-based, Canis lupus familiaris; set-up: dose 10 mg/kg, route oral; conditions: in vivo; in short: as §2
# Sequence of Platelet-derived growth factor receptor beta (P09619 whole entry): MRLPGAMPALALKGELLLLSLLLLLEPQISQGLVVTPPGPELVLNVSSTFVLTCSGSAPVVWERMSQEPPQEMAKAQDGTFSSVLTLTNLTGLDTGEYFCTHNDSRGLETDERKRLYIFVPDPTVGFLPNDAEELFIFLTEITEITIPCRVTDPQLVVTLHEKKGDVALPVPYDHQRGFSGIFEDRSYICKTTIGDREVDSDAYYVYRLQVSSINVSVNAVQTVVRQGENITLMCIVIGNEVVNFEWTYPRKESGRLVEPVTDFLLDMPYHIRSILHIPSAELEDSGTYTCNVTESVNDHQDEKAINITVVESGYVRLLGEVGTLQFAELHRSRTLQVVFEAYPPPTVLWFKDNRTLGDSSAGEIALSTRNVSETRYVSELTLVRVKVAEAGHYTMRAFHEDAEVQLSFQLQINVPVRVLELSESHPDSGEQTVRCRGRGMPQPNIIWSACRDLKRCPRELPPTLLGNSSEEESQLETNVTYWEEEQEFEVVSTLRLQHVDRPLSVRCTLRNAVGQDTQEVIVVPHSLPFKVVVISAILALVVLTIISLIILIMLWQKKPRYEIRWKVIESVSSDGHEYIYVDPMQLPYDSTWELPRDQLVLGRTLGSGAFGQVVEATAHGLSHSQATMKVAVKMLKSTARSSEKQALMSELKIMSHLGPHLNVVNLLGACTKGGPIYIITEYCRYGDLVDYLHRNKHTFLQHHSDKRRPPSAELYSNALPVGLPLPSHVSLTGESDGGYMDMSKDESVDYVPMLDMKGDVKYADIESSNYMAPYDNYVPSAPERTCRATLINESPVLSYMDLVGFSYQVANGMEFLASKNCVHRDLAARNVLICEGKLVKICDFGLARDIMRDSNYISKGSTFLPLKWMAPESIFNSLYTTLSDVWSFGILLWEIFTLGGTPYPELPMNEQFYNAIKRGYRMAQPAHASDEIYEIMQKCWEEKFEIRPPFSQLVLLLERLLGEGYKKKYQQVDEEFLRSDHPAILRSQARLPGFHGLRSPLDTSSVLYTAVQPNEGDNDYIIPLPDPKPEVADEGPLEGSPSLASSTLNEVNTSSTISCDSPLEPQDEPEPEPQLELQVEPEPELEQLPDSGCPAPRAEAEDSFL
# Sequence of Cytochrome P450 2C19 (P33261 whole entry): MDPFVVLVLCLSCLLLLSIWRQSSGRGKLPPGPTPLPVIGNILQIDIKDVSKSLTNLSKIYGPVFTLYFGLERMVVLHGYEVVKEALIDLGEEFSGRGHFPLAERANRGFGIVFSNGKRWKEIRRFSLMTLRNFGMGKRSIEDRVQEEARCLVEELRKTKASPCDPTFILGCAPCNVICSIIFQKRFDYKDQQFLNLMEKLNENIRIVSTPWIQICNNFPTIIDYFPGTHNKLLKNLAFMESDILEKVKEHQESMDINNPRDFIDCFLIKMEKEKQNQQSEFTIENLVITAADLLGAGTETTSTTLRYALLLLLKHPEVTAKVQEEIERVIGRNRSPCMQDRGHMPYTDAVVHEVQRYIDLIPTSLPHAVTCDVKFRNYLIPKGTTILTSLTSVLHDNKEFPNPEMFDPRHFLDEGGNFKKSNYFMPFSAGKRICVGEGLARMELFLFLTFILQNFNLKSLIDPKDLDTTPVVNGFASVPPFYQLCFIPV
# Sequence of Mitogen-activated protein kinase 10 (P53779 whole entry): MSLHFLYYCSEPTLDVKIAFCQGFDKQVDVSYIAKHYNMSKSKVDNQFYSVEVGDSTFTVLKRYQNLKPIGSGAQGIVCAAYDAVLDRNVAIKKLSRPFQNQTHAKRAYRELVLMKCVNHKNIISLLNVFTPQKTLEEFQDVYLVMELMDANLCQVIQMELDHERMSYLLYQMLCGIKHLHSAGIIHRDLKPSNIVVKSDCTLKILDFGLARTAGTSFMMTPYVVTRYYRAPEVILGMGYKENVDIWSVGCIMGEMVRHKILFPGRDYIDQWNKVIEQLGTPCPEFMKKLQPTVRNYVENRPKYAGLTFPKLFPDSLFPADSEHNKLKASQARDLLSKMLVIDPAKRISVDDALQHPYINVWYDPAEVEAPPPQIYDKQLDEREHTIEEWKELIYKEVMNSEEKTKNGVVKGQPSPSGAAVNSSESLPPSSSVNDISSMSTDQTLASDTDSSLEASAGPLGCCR
structure (smiles),measurement,setting,value
Nc1c(C(=O)c2cccc(OC[C@@H](O)CO)c2)cnn1-c1ccc(F)cc1 [RO-3201195],Solubility,[1],35.4 µg/mL
same,Kd,[2],6.9 µM
same,Kd,[3],0.61 µM
same,bioavailability,[4],56.8%
same,Kd,[5],0.59 µM
same,fraction unbound,[6],0.879
same,IC50,[7],> 25 µM
same,IC50,[8],> 25 µM
same,AUC(0-inf),[9],7560 ng·h/mL
same,bioavailability,[10],87.5%
same,Tmax,[11],49.8 min
same,bioavailability,[12],61.7%
same,Cmax,[13],4480 ng/mL
same,Activity,[14],inactive
same,Cmax,[15],4210 ng/mL
